Among the data in ChEMBL document CHEMBL1177847, “Combating oxidative stress in epilepsy: design, synthesis, quantum chemical studies and anticonvulsant evaluation of 1-(substituted benzylidene/ethylidene)-4-(naphthalen-1-yl)semicarbazides” (Eur J Med Chem, 2010) are Activity and minimal effective dose values, retold here.

The subject of series [1] is Mus musculus. Briefly: Restoration of SOD activity in subcutaneous pentylenetetrazole treated Swiss albino mouse brain assessed per mg of protein at 100 mg/kg, ip after 4 hrs. Format: functional. To be noted: route intraperitoneal. An outline of the steps: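 The ethanol phase of an ethanol/chloroform (5:3) extract of brain supernatant was used, from PTZ-treated mice 4 h after 100 mg/kg i.p. Superoxide was generated by xanthine–xanthine oxidase at pH 10.2 with NBT, 20 min at 25 °C. The reaction was stopped with CuCl2 and read at 560 nm. One unit gives 50% inhibition of NBT reduction; results are expressed as U/mg protein. n = 6.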

In series [2] the test system is Mus musculus. Put plainly: Anticonvulsant activity against subcutaneous pentylenetetrazole-induced seizures in ip dosed Swiss albino mouse assessed as minimum effective dose after 4 hrs. It counts as functional. Conditions: read-out: MED. An outline of the steps:
(§1)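 Male Swiss albino mice (18–25 g) were dosed i.p. with the compound in 5% gum acacia/water at 30, 100 or 300 mg/kg. Thirty minutes later they received PTZ 85 mg/kg (CD97) and were watched for seizures over 4 h. Readings at 0.5 and 4 h gave the lowest dose active in half or more of the animals. Myoclonic jerks were noted separately.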

Series [3] has as its system Mus musculus. Put plainly: Neurotoxicity in ip dosed Swiss albino mouse assessed as minimum dose required to cause impair in motor coordination after 4 hrs by rotarod test. Format: toxicity, organism-based. Conditions: in vivo. An outline of the steps:
(§2)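 Rotarod motor-impairment test in male Swiss albino mice dosed i.p. at 30, 100 or 300 mg/kg in 5% gum acacia/water. Mice that fell off the rotating rod within 30 s during pretraining were excluded. The dose at which animals fell off was recorded at 0.5 and 4 h.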
(In general: The rotarod test checks motor coordination on a turning rod.)

For series [4], the system named is Mus musculus. Briefly: Restoration of GSH peroxidase activity in subcutaneous pentylenetetrazole treated Swiss albino mouse brain assessed per mg of protein at 100 mg/kg, ip after 4 hrs. It counts as functional. To be noted: route intraperitoneal. An outline of the steps:
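Brain homogenate came from PTZ-treated mice 4 h after 100 mg/kg i.p. dosing, using the 10500 × g supernatant. Samples were equilibrated 5 min at 25 °C, started with H2O2, and A340 was followed for 5 min. n = 6.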

In series [5] the test system is Mus musculus. Put plainly: Neurotoxicity in ip dosed Swiss albino mouse assessed as minimum dose required to cause impair in motor coordination after 0.5 hrs by rotarod test. Format: toxicity, organism-based. Conditions: in vivo. An outline of the steps: as §2
Series [6] has as its system Rattus norvegicus. Briefly: Anticonvulsant activity against subcutaneous pentylenetetrazole-induced seizures in Wistar albino rat at 50 mg/kg, ip after 0.5 hrs. Format: functional.
The subject of series [7] is Rattus norvegicus. Put plainly: Anticonvulsant activity against subcutaneous pentylenetetrazole-induced seizures in Wistar albino rat at 50 mg/kg, ip after 0.25 hrs. To be noted: route intraperitoneal. Format: functional.
For series [8], the system named is Mus musculus. Put plainly: Anticonvulsant activity against subcutaneous pentylenetetrazole-induced seizures in ip dosed Swiss albino mouse assessed as minimum effective dose after 0.5 hrs. Format: functional. Conditions: read-out: MED. An outline of the steps: as §1
Series [9] concerns Rattus norvegicus. Put plainly: Anticonvulsant activity against subcutaneous pentylenetetrazole-induced seizures in Wistar albino rat at 50 mg/kg, ip after 2 hrs. Format: functional.
The subject of series [10] is Mus musculus. Briefly: Anticonvulsant activity against maximal electroshock-induced seizures in ip dosed Swiss albino mouse assessed as minimum effective dose after 4 hrs. Format: functional. To be noted: read-out: MED. An outline of the steps: (§3)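 Male Swiss albino mice (18–25 g) received the compound suspended in 5% gum acacia/water, i.p. at 30, 100 and 300 mg/kg (one to four animals per dose). Maximal electroshock was applied at 0.5 and 4 h. Protection meant abolition of the hind limb tonic extensor component. The lowest dose protecting half or more of the mice was recorded.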
In general terms: The maximal electroshock test induces tonic seizures with an electrical stimulus.

The subject of series [11] is Mus musculus. Put plainly: Reduction of lipid peroxidation in subcutaneous pentylenetetrazole treated Swiss albino mouse brain assessed reduction of malondialdehyde level per mg of protein at 100 mg/kg, ip after 4 hrs by TBARS assay. Format: functional. To be noted: route intraperitoneal. Put shortly: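 PTZ-treated mice were dosed at 100 mg/kg i.p. and decapitated 4 h after the last injection. Brains were homogenized in four volumes of ice-cold 50 mM Tris-HCl, pH 7.4, and spun at 3000 × g for 15 min. TBARS in the supernatant was read at 532 nm in the upper organic layer and expressed as nmol MDA/mg protein. n = 6, mean ± S.E.M.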

Series [12] concerns Mus musculus. Briefly: Anticonvulsant activity against maximal electroshock-induced seizures in ip dosed Swiss albino mouse assessed as minimum effective dose after 0.5 hrs. It counts as functional. Conditions: read-out: MED. An outline of the steps:
as §3

Series [13] has as its system Rattus norvegicus. Briefly: Anticonvulsant activity against subcutaneous pentylenetetrazole-induced seizures in Wistar albino rat at 50 mg/kg, ip after 1 hr. Format: functional.
In series [14] the test system is Mus musculus. Briefly: Restoration of GSH level in subcutaneous pentylenetetrazole treated Swiss albino mouse brain assessed per gram of tissue at 100 mg/kg, ip after 4 hrs. It counts as functional. Conditions: route intraperitoneal. Put shortly:
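Brains were taken from PTZ-treated mice 4 h after 100 mg/kg i.p. dosing. Tissue was deproteinized with an equal volume of 10% TCA for 2 h at 4 °C and centrifuged at 2000 g for 15 min. The supernatant was mixed with 0.4 M Tris (pH 8.9) containing 0.02 M EDTA, and 0.01 M DTNB was added before spectrophotometric reading. n = 6.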

Series [15] has as its system Mus musculus. Put plainly: Toxicity in subcutaneous pentylenetetrazole-induced Swiss albino mouse assessed as myoclonic jerks at 100 mg/kg, ip after 0.5 hrs. It counts as organism-based. The arrangement: dose 100 mg/kg. Put shortly: as §1
Series [16] has as its system Mus musculus. Briefly: Anticonvulsant activity against maximal electroshock-induced seizures in Swiss albino mouse at 300 mg/kg, ip after 4 hrs. It counts as functional, organism-based. The arrangement: dose 300 mg/kg. Put shortly:
as §3

In series [17] the test system is Mus musculus. Put plainly: Toxicity in subcutaneous pentylenetetrazole-induced Swiss albino mouse assessed as death at 30 to 300 mg/kg, ip after 4 hrs. Format: organism-based. The arrangement: dose 30-300 mg/kg. Put shortly:
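Male Swiss albino mice (18–25 g) given compound suspended in 5% gum acacia/water, i.p. at 30, 100 or 300 mg/kg, one to four animals per dose. PTZ at 85 mg/kg was injected 30 min after compound. Animals were examined 0.5 and 4 h after administration, and death following tonic extension was noted. The maximum dose was 300 mg/kg.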

Series [18] has as its system Mus musculus. Briefly: Anticonvulsant activity against maximal electroshock-induced seizures in Swiss albino mouse at 300 mg/kg, ip after 0.5 hrs. It counts as functional, organism-based. On the set-up: dose 300 mg/kg. An outline of the steps: as §3
The subject of series [19] is Mus musculus. Put plainly: Neurotoxicity in ip dosed Swiss albino mouse assessed as impair in motor coordination at 300 mg/kg, ip after 0.5 hrs by rotarod test. It counts as toxicity, organism-based. The arrangement: dose 300 mg/kg, route intraperitoneal. To be noted: in vivo. An outline of the steps: as §2
Series [20] relates to Mus musculus. Briefly: Toxicity in subcutaneous pentylenetetrazole-induced Swiss albino mouse assessed as myoclonic jerks at 300 mg/kg, ip after 0.5 hrs. Format: organism-based. The arrangement: dose 300 mg/kg. Put shortly: as §1

Activity calls are given as the source filed them. The rule behind the calls is not given here.

For the molecule `COc1cc(/C=N/NC(=O)Nc2cccc3ccccc23)cc(OC)c1OC`, the Activity in [1] is 1.77 U; in [3], 300 mg/kg; in series [4] it was 1.97 U; in series [5], 300 mg/kg; in [6], 100%; in [7] it was 25%. Besides, the Activity in series [9] turned out to be 50%; in [11], 1.87 nmol; in series [13], 75%; in series [14], 24.56 µg. The minimal effective dose in series [2], in series [8], in [10] and in series [12] was 100 mg/kg in each case.

For the molecule `CN(C)c1ccc(/C=N/NC(=O)Nc2cccc3ccccc23)cc1`, the minimal effective dose turned out to be 300 mg/kg in series [2], 100 mg/kg in series [10] and 100 mg/kg in series [12]. Also, the Activity in series [3] was 100 mg/kg; in series [5] it was 100 mg/kg; in [15], “Toxic”.

Turning to `O=C(N/N=C/c1ccccc1O)Nc1cccc2ccccc12`, the outcome in series [16] and in [18] was inactive. In addition, the figures for the Activity in series [3], in series [5] and in series [17] were 300 mg/kg, 300 mg/kg and “Toxic”, respectively. Also, in series [8], the minimal effective dose worked out at 300 mg/kg.

`O=C(N/N=C/c1ccc(F)cc1)Nc1cccc2ccccc12`: the Activity in series [3] was 100 mg/kg; in series [17], “Toxic”; in series [19], “Non-toxic”. The minimal effective dose in [8] and in series [10] was 300 mg/kg each time. In addition, the result in [18] was inactive.

As to `O=C(N/N=C/c1ccc([N+](=O)[O-])cc1)Nc1cccc2ccccc12`, the Activity is 1.73 U in series [1]; 300 mg/kg in [3]; 1.47 U in series [4]; 3.39 nmol in [11]; “Non-toxic” in [19]; 16.76 µg in series [14]. The Activity result in [15] is on record as “Toxic”. The minimal effective dose in [2], in [10] and in series [12] was 300 mg/kg throughout.

Consider `C/C(=N\NC(=O)Nc1cccc2ccccc12)c1ccc(Cl)cc1Cl`, for which the minimal effective dose in [2] and in series [10] was 300 mg/kg throughout. Further, the figures for the Activity result in [20], in series [3] and in series [19] were “Toxic”, 300 mg/kg and “Non-toxic”, respectively. For the same molecule, the outcome in [18] was inactive.
